Screening data: PubChem BioAssay, several laboratories
Many of the other results were omitted from the sample, so hits are more common in it than they were.
NLRP3 yeast inh: NALP3 inhibition in yeast; Yeast reconstituted NLRP3/ASC/caspase-1, beta-gal luminescence, 24 h; inhibition, % at 10 µM; 0.39% of 330,000 active; AID 2825;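 active means inhibition of 50% or more; inactive means inhibition below 50%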;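 further: plate controls were induced DMSO wells for no effect and uninduced yeast grown without galactose for full effect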
NALP1 yeast inh: NALP1 inhibition; S. cerevisiae NALP1/ASC/caspase-1 growth, X-gal OD620, 72 h; inhibition, % at 10 µM; 0.61% of 280,000 active; AID 2071; in the data active means inhibition mostly above about 24%, no sharp cut-off; inactive means mostly below about 32%
T cruzi inh: T. cruzi replication inhibition | T. cruzi beta-gal in NIH3T3, luminescence, 90 h | inhibition, % (no concentration beside the values) | 1.4% of 300,000 active;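 active means mean inhibition across valid replicates above about 55%, limit read from the data; inconclusive means mean below that limit but half or more replicates reach it; inactive means mean below it, under half of replicates reach it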;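 further: signal also drops with host cell toxicity which is not excluded here; 0% = plate median of DMSO wells and 100% = zero luminescence signal; higher percent means less beta-gal luminescence so fewer parasites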
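assay system = mouse NIH/3T3 fibroblasts infected with β-gal-expressing T. cruzi Tulahuen C4 | input = 5,000 NIH/3T3 host cells per well | buffer or medium = DMEM plus 2% FBS | timing = 3 h host attachment, then at least 90 h co-culture | measured by = GalScreen luminescence, 60 min | evaluation = luminescence reflecting intracellular parasite burden, expressed as percent inhibition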
Lmaj promast: inhibitors of Leishmania major promastigote growth; 9% of 200,000 active; AID 1063; inhibition, % at 10 µM; Leishmania major promastigotes, resazurin fluorescence viability; in the data active means inhibition above about 50%;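 further: promastigotes grown with compound for 44 hours at 28 °C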
PolyA inhibitor: yeast polyadenylation inhibition. activity score, % at 12 µM. 0.02% of 300,000 active. S. cerevisiae SKY197-pL101 polyadenylation reporter, beta-gal luminescence; efflux-impaired pdr1/pdr3 knockout yeast; score 100 = 6 SD above DMSO;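 active means lowest replicate activity score at least 50, where 100 means six control SD above control mean; inconclusive means lowest score under 50 but half or more replicates reach 50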;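 further: yeast exposed to compound for 9 h at 30 °C; higher score means more reporter readthrough which indicates perturbed polyadenylation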
Calb FLC: C. albicans growth modulation with fluconazole | C. albicans CaCi-2 + fluconazole, Alamar Blue growth, 48 h | growth inhibition, % (test concentration not listed) | 0.57% of 300,000 active | AID 1979;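 active means growth inhibition above about 58% in most replicates, limit read from the data, passing the limit was not always enough; inconclusive means exactly half the replicates above a set limit; inactive means most replicates below a set limit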;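 further: all wells also contain fluconazole at 8 µg/ml as a sub-toxic cotreatment; 0% = median of DMSO wells and 100% = median of geldanamycin control wells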
Active calls of the source: *; ? = inconclusive; · = not tested or not shown.

SMILES	NLRP3 yeast inh	NALP1 yeast inh	T cruzi inh	Lmaj promast	PolyA inhibitor	Calb FLC
Cc1ccc(-c2nc3cnccn3c2Nc2ccc3c(c2)OCO3)o1	1.9	24.0	5.6	39.3	-18.7	-0.9
O=C(CCNS(=O)(=O)c1ccc(Cl)cc1)N1CCCCCC1	9.6	5.7	-5.1	·	-14.1	15.8
CC1=CC(=O)c2ccccc2C1=O	-13.5	2.3	-0.9	-1.1	24.0	·
CC(NC=C1C(=O)OC(C)(C)OC1=O)C(=O)O (configuration not stated)	2.8	-12.9	55.3*	-0.4	16.2	25.4
O=C(NCc1ccc(F)cc1)c1ccc(N2CCc3ccccc32)c([N+](=O)[O-])c1	26.9	27.6	34.0	91.9*	0.3	11.7
O=C(NCCc1ccncc1)Nc1ccc(Cl)c(Cl)c1	2.0	5.2	68.5*	96.2*	4.9	-22.0
COc1cc(C(=O)O)cc(NC(=O)c2cccs2)c1OC	·	25.2	2.7	25.9	7.8	7.5
O=C1NC(c2ccc3c(c2)OCO3)Nc2ccccc21 (configuration not stated)	19.7	-30.8	2.5	0.8	1.6	2.7
CCOc1ccc(-n2c(=S)sc3c(=O)[nH]c(SCC(=O)C(C)(C)C)nc32)cc1	8.1	11.1	28.0	0.9	-5.5	35.9
COc1ccc2c(c1)c1nnc(SC)nc1n2C	40.5	0.4	35.2	95.7*	96.1*	1.5
COc1ccc(-c2csc(NC(=O)c3ccc(S(=O)(=O)N4CCc5ccccc5C4)cc3)n2)c(OC)c1	7.7	9.0	-0.6	90.5*	-11.5	-1.7
CC(C)CCNC(=O)C(c1cccnc1)N(Cc1ccccc1)C(=O)Cn1nnc2ccccc21 (configuration not stated)	15.4	·	56.5*	29.9	10.5	10.2
CN1CCN(CCC(=O)N2c3ccccc3Sc3ccc(C(F)(F)F)cc32)CC1	12.7	14.6	26.5	55.3*	-4.7	3.0
O=C(CN1C(=O)COc2ccccc21)NCCCN1CCc2ccccc2C1	0.9	16.0	7.4	25.4	29.6	101.2*
COc1ccc(Sc2nc(-c3ccccc3)ncc2C(=O)O)cc1	1.4	-4.9	-26.2	-5.7	·	60.3
COc1ccccc1OCCN1CSC(=S)N(C)C1	38.3	108.2*	9.1	100.3*	-85.9	-50.7
CC(C)(C)c1ccccc1NC(=O)c1c(O)c2cccc3c2n(c1=O)CC3	14.6	15.1	?	13.7	?	81.8*
Fc1ccccc1/C=N/Nc1nc(-c2ccccn2)nc2ccccc12	-5.9	·	55.4*	·	0.7	-5.5
CCN1C(=O)[C@@H]2[C@@H](c3ccc(SC4CCCCC4)c(OC)c3)N3CCC[C@@]3(C(=O)OC)[C@@H]2C1=O	-2.0	·	·	·	·	·
O=C(Cn1ccc2ccccc2c1=O)NCCC(=O)NC1CCN(Cc2ccccc2)CC1	14.1	26.4	0.9	-0.7	-10.8	-4.3
CSc1ccccc1C(=O)C1CCCN(S(=O)(=O)c2c(C)noc2C)C1 (configuration not stated)	-6.6	11.9	5.6	9.8	13.4	8.4
CC(C)CC(C(=O)OCC(=O)c1c(N)n(C)c(=O)n(C)c1=O)N1C(=O)c2ccccc2C1=O (configuration not stated)	15.1	19.4	-4.5	57.2*	-1.8	-25.0
O=C(O)CCCn1cc(NC(=O)c2sc3ccccc3c2Cl)cn1	8.9	-22.8	-18.2	·	16.3	-6.6
COc1ccc(Nc2ccnc(Nc3ccc(OC)cc3)n2)cc1	34.9	101.7	45.9	100.4*	-2.0	-31.7
O=C(Nc1ccccc1)N1CCC(C(=O)N2CCCC(C(F)(F)F)C2)CC1 (configuration not stated)	19.0	3.3	-5.2	·	0.6	1.2
SMILES	NLRP3 yeast inh	NALP1 yeast inh	T cruzi inh	Lmaj promast	PolyA inhibitor	Calb FLC
OCCN1CCN(c2nc(N3CCCCC3)nc(N3CCCCC3)n2)CC1	6.7	0.8	17.7	11.8	-5.6	-0.3
CCc1sc(C(=O)NC2CCN(C)CC2)cc1Br	-10.9	13.3	61.6*	34.7	0.5	-7.6
COc1ccc(C(c2nnnn2C2CCCC2)N2CCc3ccccc3C2)cc1OC (configuration not stated)	·	4.6	·	60.4*	10.0	1.4
CC(C)Cn1c(S(=O)(=O)O)nc2ccccc21	0.8	·	-7.5	·	12.6	-5.1
C=CCn1c(O)c(N=NC(=S)Nc2ccc(OC)cc2)c2ccccc21	·	-2.3	43.2	87.1*	-5.4	108.2*
COc1ccc2c(c1)Cc1sc(NC(=O)c3ccco3)nc1-2	1.5	12.1	37.3	53.2*	-11.3	-3.8
CCOC(=O)c1sc(Nc2nc3c(OC)cccc3s2)nc1C	1.6	-9.8	13.9	72.7*	-1.1	78.3*
CCc1ccc(Nc2nnc(SCC(=O)Nc3sccc3C(N)=O)s2)cc1	3.8	17.7	5.8	98.1*	-14.8	0.7
CCCCCCCCOC(=O)C[N+](C)(C)C/C=C(/C)Cl	-7.4	11.5	-18.0	67.4*	8.7	-17.8
O=C(Nc1ccc(Cl)c(S(=O)(=O)Nc2ccccc2Cl)c1)c1cccs1	-8.6	32.0	6.6	77.2*	-22.9	-0.7
CC(=O)Nc1cc([N+](=O)[O-])ccc1N1CCOCC1	4.9	0.7	-0.5	8.4	-11.4	-2.3
COc1cc(/C=N/NC(=O)/C(=C/c2ccccc2)CCO)ccc1O	-12.1	·	-2.3	-2.3	5.4	24.1
O=C(CN(C(=O)C1CSC(=O)C1)c1cccc(F)c1)NC1CCCC1 (configuration not stated)	10.9	-2.5	-3.0	-9.0	-9.9	0.0
CCN(CC)CCCOC(=O)C1(c2ccccc2)CCCC1	16.1	3.2	22.5	99.1*	-0.4	-0.5
Cc1cc2[nH]c(=O)c(=O)[nH]c2cc1S(=O)(=O)N1CCN(c2cccc(C)c2C)CC1	6.6	15.0	-3.5	·	-17.5	3.8
Cc1ccc(NC2CCCN(C(=O)c3cc(C(C)C)[nH]n3)C2)cc1C (configuration not stated)	14.2	1.7	7.9	·	17.3	12.4
O=[N+]([O-])/C=C/c1cn(Cc2ccc(F)cc2)c2ccccc12	-1.3	5.6	1.4	98.8*	-85.8	-20.6
CCOc1ccccc1OCCOCCN1CCN(Cc2ccccc2)CC1	13.6	20.4	61.4*	15.4	9.4	-9.7
COc1cc(/C=N/NC(=O)Cn2nc([N+](=O)[O-])cc2C)cc(Br)c1OCc1ccccc1	11.9	5.9	28.3	11.5	-14.8	0.3
